How the values were obtained:
[1] = target: Tyrosine-protein kinase Fer (Homo sapiens, UniProt P16591); assay: Inhibition of FER Lys1 labeling site in human Huh-7 cell lysate at 1 uM by KiNativ Profiling analysis relative to control; type: subcellular
[2] = target: RAF proto-oncogene serine/threonine-protein kinase (Homo sapiens, UniProt P04049); assay: Inhibition of RAF1 Lys2 labeling site in human A-375 cells at 0.5 uM by KiNativ Profiling analysis relative to control; type: cell-based
[3] = target: T1, Serine/threonine-protein kinase Nek9 (Homo sapiens) (UniProt Q8TD19); assay: Inhibition of NEK9 Lys1 labeling site harbouring RTEDDSLVVWKEVDLTR in human A-375 cells at 0.05 uM by KiNativ Profiling analysis relative to control; type: cell-based
T1 sequence (whole entry): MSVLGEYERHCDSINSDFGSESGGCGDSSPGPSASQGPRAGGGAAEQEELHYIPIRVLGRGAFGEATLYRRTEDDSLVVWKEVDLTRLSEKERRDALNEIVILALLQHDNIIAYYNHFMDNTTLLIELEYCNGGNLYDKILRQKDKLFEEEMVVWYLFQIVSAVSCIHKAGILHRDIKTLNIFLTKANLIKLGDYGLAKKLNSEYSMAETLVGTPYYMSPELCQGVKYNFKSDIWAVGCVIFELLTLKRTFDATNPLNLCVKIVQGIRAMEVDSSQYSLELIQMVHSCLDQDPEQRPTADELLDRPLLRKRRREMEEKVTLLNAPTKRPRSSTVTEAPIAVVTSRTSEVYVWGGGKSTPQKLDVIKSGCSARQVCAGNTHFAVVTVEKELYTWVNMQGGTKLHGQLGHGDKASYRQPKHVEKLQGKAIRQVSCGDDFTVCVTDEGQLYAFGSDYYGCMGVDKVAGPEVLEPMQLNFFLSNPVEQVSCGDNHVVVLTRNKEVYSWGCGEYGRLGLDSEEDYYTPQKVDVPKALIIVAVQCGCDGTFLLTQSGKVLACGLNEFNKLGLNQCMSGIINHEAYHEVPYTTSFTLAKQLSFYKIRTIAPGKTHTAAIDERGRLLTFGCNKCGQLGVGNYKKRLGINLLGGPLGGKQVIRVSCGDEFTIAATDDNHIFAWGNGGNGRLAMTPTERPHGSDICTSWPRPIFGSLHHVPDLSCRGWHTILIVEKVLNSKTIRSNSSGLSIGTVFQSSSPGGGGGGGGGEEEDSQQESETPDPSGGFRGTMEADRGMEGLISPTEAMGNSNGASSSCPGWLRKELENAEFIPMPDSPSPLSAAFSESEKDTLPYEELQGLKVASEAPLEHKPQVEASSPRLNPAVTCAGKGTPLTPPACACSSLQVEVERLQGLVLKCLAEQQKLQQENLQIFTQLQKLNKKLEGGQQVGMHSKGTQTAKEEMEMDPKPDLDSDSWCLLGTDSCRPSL

[4] = target: Calcium/calmodulin-dependent protein kinase kinase 2 (Homo sapiens) (UniProt Q96RR4); assay: Inhibition of CaMKK2 Lys1 labeling site in human A-375 cells at 5 uM by KiNativ Profiling analysis relative to control; type: cell-based
Chain of Calcium/calmodulin-dependent protein kinase kinase 2 (Homo sapiens) (Q96RR4 2-588 limits assumed): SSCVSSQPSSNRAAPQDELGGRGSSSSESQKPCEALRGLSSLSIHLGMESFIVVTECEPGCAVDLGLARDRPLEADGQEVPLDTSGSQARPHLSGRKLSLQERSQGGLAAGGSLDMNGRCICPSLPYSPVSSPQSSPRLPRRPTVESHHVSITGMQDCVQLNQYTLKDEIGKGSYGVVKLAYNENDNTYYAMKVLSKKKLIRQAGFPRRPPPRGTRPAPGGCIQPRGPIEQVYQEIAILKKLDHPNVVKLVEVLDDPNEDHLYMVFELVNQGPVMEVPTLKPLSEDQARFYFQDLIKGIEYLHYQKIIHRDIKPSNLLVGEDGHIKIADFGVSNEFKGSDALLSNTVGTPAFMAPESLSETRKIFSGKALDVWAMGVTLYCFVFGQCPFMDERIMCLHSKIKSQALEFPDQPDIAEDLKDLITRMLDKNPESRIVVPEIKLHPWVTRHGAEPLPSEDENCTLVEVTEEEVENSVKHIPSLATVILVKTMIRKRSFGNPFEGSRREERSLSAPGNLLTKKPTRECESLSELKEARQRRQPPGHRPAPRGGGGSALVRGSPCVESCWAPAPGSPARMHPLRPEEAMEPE
Method in brief: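 Live A375 melanoma cells were treated with compound at 5 or 0.5 μM. The cells were then lysed, and the lysates were labeled with a lysine-reactive ATP or ADP-biotin acyl probe (KiNativ). Inhibition is the compound's protection of each kinase labeling-site peptide from probe labeling, relative to untreated control.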

[5] = target: Cyclin-dependent kinase 16 (Homo sapiens) (UniProt Q00536); assay: Inhibition of PFTAIRE1 Lys1 labeling site in human A-375 cells at 0.5 uM by KiNativ Profiling analysis relative to control; type: cell-based
Chain of Cyclin-dependent kinase 16 (Homo sapiens) (Q00536 whole entry, the tested form may be a part): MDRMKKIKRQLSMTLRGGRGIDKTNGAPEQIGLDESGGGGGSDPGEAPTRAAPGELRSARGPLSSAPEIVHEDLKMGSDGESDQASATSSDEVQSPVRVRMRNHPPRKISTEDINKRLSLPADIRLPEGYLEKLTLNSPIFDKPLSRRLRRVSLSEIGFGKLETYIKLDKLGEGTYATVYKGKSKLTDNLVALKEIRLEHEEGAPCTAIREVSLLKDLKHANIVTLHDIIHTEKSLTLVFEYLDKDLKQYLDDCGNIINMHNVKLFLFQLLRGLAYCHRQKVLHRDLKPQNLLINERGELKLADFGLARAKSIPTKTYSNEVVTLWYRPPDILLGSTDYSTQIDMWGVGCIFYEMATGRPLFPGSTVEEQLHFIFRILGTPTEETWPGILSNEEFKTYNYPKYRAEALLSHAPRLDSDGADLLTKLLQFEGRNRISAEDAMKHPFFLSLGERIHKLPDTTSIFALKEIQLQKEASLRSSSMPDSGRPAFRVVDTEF

[6] = target: 3-phosphoinositide-dependent protein kinase 1 (Homo sapiens) (UniProt O15530); assay: Inhibition of PDK1 Protein Kinase Domain in human A-375 cells at 0.5 uM by KiNativ Profiling analysis relative to control
Chain of 3-phosphoinositide-dependent protein kinase 1 (Homo sapiens) (O15530 whole entry, looked up, the tested form may be a part): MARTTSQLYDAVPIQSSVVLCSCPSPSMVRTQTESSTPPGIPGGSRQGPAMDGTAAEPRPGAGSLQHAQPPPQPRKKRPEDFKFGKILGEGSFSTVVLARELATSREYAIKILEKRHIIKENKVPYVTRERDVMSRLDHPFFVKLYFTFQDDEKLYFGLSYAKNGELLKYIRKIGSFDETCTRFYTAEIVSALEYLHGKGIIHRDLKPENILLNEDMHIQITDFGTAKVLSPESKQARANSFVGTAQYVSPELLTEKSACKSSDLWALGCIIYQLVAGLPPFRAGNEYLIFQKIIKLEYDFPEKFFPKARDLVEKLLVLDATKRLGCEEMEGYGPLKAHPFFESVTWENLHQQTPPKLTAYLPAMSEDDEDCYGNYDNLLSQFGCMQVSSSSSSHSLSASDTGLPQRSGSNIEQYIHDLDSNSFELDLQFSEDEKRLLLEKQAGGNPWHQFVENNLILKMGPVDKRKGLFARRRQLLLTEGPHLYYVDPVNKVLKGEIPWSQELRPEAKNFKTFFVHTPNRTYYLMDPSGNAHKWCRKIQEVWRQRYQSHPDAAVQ

[7] = target: T2, Kinase suppressor of Ras 1 (Homo sapiens) (UniProt Q8IVT5); assay: Inhibition of KSR1 ACT labeling site harbouring SKNVFYDNGK in human A-375 cells at 0.05 uM by KiNativ Profiling analysis relative to control; type: cell-based
T2 sequence (whole entry): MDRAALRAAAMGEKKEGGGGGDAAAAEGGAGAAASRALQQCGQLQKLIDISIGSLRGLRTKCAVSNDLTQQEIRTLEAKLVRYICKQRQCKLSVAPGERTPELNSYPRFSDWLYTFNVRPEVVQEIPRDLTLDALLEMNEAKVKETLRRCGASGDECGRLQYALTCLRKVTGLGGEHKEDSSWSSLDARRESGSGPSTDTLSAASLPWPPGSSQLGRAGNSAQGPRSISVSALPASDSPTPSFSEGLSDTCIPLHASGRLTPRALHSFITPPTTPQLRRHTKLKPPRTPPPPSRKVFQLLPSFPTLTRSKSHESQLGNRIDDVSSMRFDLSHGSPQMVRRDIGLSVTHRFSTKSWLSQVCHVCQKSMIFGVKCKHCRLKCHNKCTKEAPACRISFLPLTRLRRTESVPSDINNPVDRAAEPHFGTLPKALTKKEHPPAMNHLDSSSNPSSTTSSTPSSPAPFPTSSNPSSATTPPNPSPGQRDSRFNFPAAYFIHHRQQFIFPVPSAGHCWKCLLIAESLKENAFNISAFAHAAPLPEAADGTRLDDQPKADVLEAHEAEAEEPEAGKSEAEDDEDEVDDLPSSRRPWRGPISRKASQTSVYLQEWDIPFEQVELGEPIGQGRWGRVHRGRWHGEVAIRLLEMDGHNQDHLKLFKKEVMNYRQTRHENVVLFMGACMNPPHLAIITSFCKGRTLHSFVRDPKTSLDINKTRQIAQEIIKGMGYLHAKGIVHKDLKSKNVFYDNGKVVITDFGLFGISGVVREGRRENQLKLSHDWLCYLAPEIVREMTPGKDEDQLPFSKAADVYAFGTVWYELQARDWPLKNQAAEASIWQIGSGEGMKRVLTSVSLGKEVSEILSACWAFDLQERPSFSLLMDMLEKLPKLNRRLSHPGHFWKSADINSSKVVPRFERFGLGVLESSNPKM

Chain of RAF proto-oncogene serine/threonine-protein kinase (P04049 whole entry): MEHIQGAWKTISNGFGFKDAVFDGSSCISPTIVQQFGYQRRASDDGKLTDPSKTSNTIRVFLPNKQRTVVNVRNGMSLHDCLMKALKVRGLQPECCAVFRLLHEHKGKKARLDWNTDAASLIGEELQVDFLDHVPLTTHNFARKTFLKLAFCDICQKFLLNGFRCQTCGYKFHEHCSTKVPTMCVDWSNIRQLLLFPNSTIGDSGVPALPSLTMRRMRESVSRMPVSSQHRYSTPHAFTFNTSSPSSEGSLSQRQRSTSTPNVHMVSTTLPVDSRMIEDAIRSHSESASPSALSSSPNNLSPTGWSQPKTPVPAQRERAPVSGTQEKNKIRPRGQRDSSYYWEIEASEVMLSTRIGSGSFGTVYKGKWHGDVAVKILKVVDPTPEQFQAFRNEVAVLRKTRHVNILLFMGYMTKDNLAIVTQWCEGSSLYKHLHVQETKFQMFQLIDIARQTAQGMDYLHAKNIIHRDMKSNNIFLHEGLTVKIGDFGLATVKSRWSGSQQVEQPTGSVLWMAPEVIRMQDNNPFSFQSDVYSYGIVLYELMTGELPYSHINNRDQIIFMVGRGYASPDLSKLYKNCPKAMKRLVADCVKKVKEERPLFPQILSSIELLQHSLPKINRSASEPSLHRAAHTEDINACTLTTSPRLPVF
Chain of Tyrosine-protein kinase Fer (P16591 whole entry, looked up): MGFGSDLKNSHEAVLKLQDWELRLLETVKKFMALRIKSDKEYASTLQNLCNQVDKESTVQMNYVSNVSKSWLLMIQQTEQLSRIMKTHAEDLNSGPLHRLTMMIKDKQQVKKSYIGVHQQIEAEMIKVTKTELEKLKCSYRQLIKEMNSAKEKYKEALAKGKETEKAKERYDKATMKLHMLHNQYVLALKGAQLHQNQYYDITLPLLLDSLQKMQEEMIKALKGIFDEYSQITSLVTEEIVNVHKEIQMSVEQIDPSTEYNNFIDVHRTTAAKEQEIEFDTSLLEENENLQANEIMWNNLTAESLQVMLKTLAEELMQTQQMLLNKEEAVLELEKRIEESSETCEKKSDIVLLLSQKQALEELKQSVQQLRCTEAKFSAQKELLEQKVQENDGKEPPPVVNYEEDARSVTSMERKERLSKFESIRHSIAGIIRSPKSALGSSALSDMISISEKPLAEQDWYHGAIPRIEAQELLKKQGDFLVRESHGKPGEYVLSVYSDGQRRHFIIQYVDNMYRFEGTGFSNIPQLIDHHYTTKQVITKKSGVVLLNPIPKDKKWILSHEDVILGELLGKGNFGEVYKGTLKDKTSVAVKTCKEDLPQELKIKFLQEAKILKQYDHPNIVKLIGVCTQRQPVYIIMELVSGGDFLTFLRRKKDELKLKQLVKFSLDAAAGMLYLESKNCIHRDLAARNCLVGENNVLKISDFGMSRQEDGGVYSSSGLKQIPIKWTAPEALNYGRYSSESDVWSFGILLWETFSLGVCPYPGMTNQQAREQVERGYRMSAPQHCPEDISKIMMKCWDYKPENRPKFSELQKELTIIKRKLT

SMILES	inhibition [1]	inhibition [2]	inhibition [3]	inhibition [4]	inhibition [5]	inhibition [6]	inhibition [7]
CNc1cc(Oc2cc(C(=O)Nc3cc(-n4cnc(C)c4)cc(C(F)(F)F)c3)ccc2C)ncn1	18.2%						
CCN1CCN(Cc2ccc(NC(=O)c3ccc(C)c(Oc4ccnc5[nH]ccc45)c3)cc2C(F)(F)F)CC1		79.2%	1.8%	33.2%	41.3%	15.4%	37%
CCN1CCN(Cc2ccc(NC(=O)c3ccc(C)c(/C=C/c4cnc5[nH]ccc5c4OC)c3)cc2C(F)(F)F)CC1		82.6%	18.8%	14.4%	11.9%	4.4%	8.6%
CNc1cc(Oc2cc(C(=O)Nc3cc(N4CCN(C)CC4)cc(C(F)(F)F)c3)ccc2C)ncn1	10.6%						
